# According to ChEMBL document CHEMBL1649446, “Comparative antipneumococcal activities of sulopenem and other drugs” (2009):
# What was measured:
# Type in all cases: functional
# Streptococcus pneumoniae [1] = test: Antimicrobial activity against Streptococcus pneumoniae isolate 1394 by agar dilution method
# Streptococcus pneumoniae [2] = test: Antimicrobial activity against penicillin-susceptible Streptococcus pneumoniae by agar dilution method
# Streptococcus pneumoniae [3] = test: Antimicrobial activity against Streptococcus pneumoniae isolate 1384 by agar dilution method
# Method in brief: (§1)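 Agar dilution MIC on Mueller-Hinton agar with 5% sheep blood, inocula 10^4 CFU/spot; amoxicillin-clavulanate combined 1:2; S. pneumoniae ATCC 49619 quality control each run.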
# Streptococcus pneumoniae [4] = test: Antimicrobial activity against Streptococcus pneumoniae isolate 3455 by agar dilution method
# Streptococcus pneumoniae [5] = test: Antimicrobial activity against Streptococcus pneumoniae isolate 2874 by agar dilution method; method in brief: as §1
# Streptococcus pneumoniae [6] = test: Antimicrobial activity against Streptococcus pneumoniae 11 by time-kill analysis
# Method in brief: (§2)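 Time-kill in cation-adjusted Mueller-Hinton broth with 5% lysed horse blood; inocula 5 × 105 to 5 × 10^6 CFU/ml; drugs at MIC, 2× and 4× MIC; 35°C shaking water bath; viable counts at 0, 3, 6, 12, 24 h. Bactericidal = ≥3 log10 CFU/ml (99.9%) drop from original inoculum; 90%/99%/99.9% killing scored per strain.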
# Streptococcus pneumoniae [7] = test: Antimicrobial activity against Streptococcus pneumoniae isolate 3791 by agar dilution method; method in brief: as §1
# Streptococcus pneumoniae [8] = test: Antimicrobial activity against Streptococcus pneumoniae isolate 2686 by agar dilution method; method in brief: as §1
# Streptococcus pneumoniae [9] = test: Antimicrobial activity against Streptococcus pneumoniae isolate 3374 by agar dilution method; method in brief: as §1
# Streptococcus pneumoniae [10] = test: Antimicrobial activity against Streptococcus pneumoniae 5 by time-kill analysis
# Method in brief: as §2, with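 “12 and” for “12,”, “if” for “=”, “reduction” for “drop”, “90% and 99%” for “90%/99%/99.9%”, “also scored.” for “scored per strain.”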
# Streptococcus pneumoniae [11] = test: Antimicrobial activity against Streptococcus pneumoniae 7 by time-kill analysis; method in brief: as §2
# Streptococcus pneumoniae [12] = test: Antimicrobial activity against Streptococcus pneumoniae isolate 37 by agar dilution method; method in brief: as §1
# Streptococcus pneumoniae [13] = test: Antimicrobial activity against penicillin-resistant Streptococcus pneumoniae by agar dilution method; method in brief: as §1
# Streptococcus pneumoniae [14] = test: Antimicrobial activity against Streptococcus pneumoniae isolate 33 by agar dilution method; method in brief: as §1
# Streptococcus pneumoniae [15] = test: Antimicrobial activity against Streptococcus pneumoniae isolate 3458 by agar dilution method
# Streptococcus pneumoniae [16] = test: Antimicrobial activity against Streptococcus pneumoniae isolate 1147 by agar dilution method; method in brief: as §1
# Streptococcus pneumoniae [17] = test: Antimicrobial activity against Streptococcus pneumoniae isolate 3260 by agar dilution method
# Streptococcus pneumoniae [18] = test: Antimicrobial activity against Streptococcus pneumoniae 9 by time-kill analysis
# Method in brief: as §2, with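 “12 and” for “12,”, “if” for “=”, “reduction” for “drop”, “90% and 99%” for “90%/99%/99.9%”, “also scored.” for “scored per strain.”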
# Streptococcus pneumoniae [19] = test: Antimicrobial activity against Streptococcus pneumoniae 8 by time-kill analysis; method in brief: as §2
# Streptococcus pneumoniae [20] = test: Antimicrobial activity against Streptococcus pneumoniae isolate 3346 by agar dilution method
# Streptococcus pneumoniae [21] = test: Antimicrobial activity against Streptococcus pneumoniae isolate 3412 by agar dilution method; method in brief: as §1
# Streptococcus pneumoniae [22] = test: Antimicrobial activity against Streptococcus pneumoniae isolate 1146 by agar dilution method; method in brief: as §1
# Streptococcus pneumoniae [23] = test: Antimicrobial activity against Streptococcus pneumoniae isolate 3587 by agar dilution method
# Streptococcus pneumoniae [24] = test: Antimicrobial activity against Streptococcus pneumoniae 10 by time-kill analysis; method in brief: as §2
# Streptococcus pneumoniae [25] = test: Antimicrobial activity against Streptococcus pneumoniae isolate 24 by agar dilution method
# Streptococcus pneumoniae [26] = test: Antimicrobial activity against Streptococcus pneumoniae isolate 1564 by agar dilution method
# Streptococcus pneumoniae [27] = test: Antimicrobial activity against penicillin-intermediate Streptococcus pneumoniae by agar dilution method
# Streptococcus pneumoniae [28] = test: Antimicrobial activity against Streptococcus pneumoniae isolate 2880 by agar dilution method; method in brief: as §1
# Streptococcus pneumoniae [29] = test: Antimicrobial activity against Streptococcus pneumoniae isolate 4755 by agar dilution method; method in brief: as §1
# Streptococcus pneumoniae [30] = test: Antimicrobial activity against Streptococcus pneumoniae isolate 3263 by agar dilution method
# Streptococcus pneumoniae [31] = test: Antimicrobial activity against Streptococcus pneumoniae isolate 2688 by agar dilution method; method in brief: as §1
# Streptococcus pneumoniae [32] = test: Antimicrobial activity against Streptococcus pneumoniae 3 by time-kill analysis; method in brief: as §2
# Streptococcus pneumoniae [33] = test: Antimicrobial activity against Streptococcus pneumoniae 6 by time-kill analysis; method in brief: as §2
# Streptococcus pneumoniae [34] = test: Antimicrobial activity against Streptococcus pneumoniae isolate 4747 by agar dilution method; method in brief: as §1
# Streptococcus pneumoniae [35] = test: Antimicrobial activity against Streptococcus pneumoniae 1 by time-kill analysis
# Method in brief: as §2, with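 “12 and” for “12,”, “if” for “=”, “reduction” for “drop”, “90% and 99%” for “90%/99%/99.9%”, “also scored.” for “scored per strain.”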
# Streptococcus pneumoniae [36] = test: Antimicrobial activity against Streptococcus pneumoniae 19A by agar dilution method; method in brief: as §1
# Streptococcus pneumoniae [37] = test: Antimicrobial activity against Streptococcus pneumoniae isolate 3481 by agar dilution method; method in brief: as §1
# Streptococcus pneumoniae [38] = test: Antimicrobial activity against Streptococcus pneumoniae isolate 2617 by agar dilution method; method in brief: as §1
# Streptococcus pneumoniae [39] = test: Antimicrobial activity against Streptococcus pneumoniae isolate 1397 by agar dilution method; method in brief: as §1
# Streptococcus pneumoniae [40] = test: Antimicrobial activity against Streptococcus pneumoniae isolate 3275 by agar dilution method; method in brief: as §1
# Streptococcus pneumoniae [41] = test: Antimicrobial activity against Streptococcus pneumoniae 4 by time-kill analysis; method in brief: as §2
# Streptococcus pneumoniae [42] = test: Antimicrobial activity against Streptococcus pneumoniae isolate 1424 by agar dilution method; method in brief: as §1
# Streptococcus pneumoniae [43] = test: Antimicrobial activity against Streptococcus pneumoniae isolate 1055 by agar dilution method
# Streptococcus pneumoniae [44] = test: Antimicrobial activity against Streptococcus pneumoniae isolate 3282 by agar dilution method
# Streptococcus pneumoniae [45] = test: Antimicrobial activity against Streptococcus pneumoniae 2 by time-kill analysis; method in brief: as §2
# Streptococcus pneumoniae [46] = test: Antimicrobial activity against Streptococcus pneumoniae isolate 3681 by agar dilution method; method in brief: as §1
# Streptococcus pneumoniae [47] = test: Antimicrobial activity against Streptococcus pneumoniae 12 by time-kill analysis; method in brief: as §2
compound,measurement,setting,value
C[C@@H](O)[C@H]1C(=O)N2C(C(=O)O)=C(SCCNC=N)C[C@H]12 [IMIPENEM ANHYDROUS],MIC,Streptococcus pneumoniae [1],0.25 µg/mL
same,MIC50,Streptococcus pneumoniae [2],0.008 µg/mL
same,MIC90,Streptococcus pneumoniae [2],0.008 µg/mL
same,MIC,Streptococcus pneumoniae [3],0.125 µg/mL
same,MIC,Streptococcus pneumoniae [4],0.5 µg/mL
same,MIC,Streptococcus pneumoniae [5],0.25 µg/mL
same,MIC,Streptococcus pneumoniae [6],0.25 µg/mL
same,MIC,Streptococcus pneumoniae [7],0.125 µg/mL
same,MIC,Streptococcus pneumoniae [8],0.25 µg/mL
same,MIC,Streptococcus pneumoniae [9],0.125 µg/mL
same,MIC,Streptococcus pneumoniae [10],0.5 µg/mL
same,MIC,Streptococcus pneumoniae [11],0.5 µg/mL
same,MIC,Streptococcus pneumoniae [12],0.25 µg/mL
same,MIC50,Streptococcus pneumoniae [13],0.25 µg/mL
same,MIC90,Streptococcus pneumoniae [13],0.25 µg/mL
same,MIC,Streptococcus pneumoniae [14],0.5 µg/mL
same,MIC,Streptococcus pneumoniae [15],0.5 µg/mL
same,MIC,Streptococcus pneumoniae [16],0.5 µg/mL
same,MIC,Streptococcus pneumoniae [17],0.25 µg/mL
same,MIC,Streptococcus pneumoniae [18],0.03 µg/mL
same,MIC,Streptococcus pneumoniae [19],0.25 µg/mL
same,MIC,Streptococcus pneumoniae [20],0.25 µg/mL
same,MIC,Streptococcus pneumoniae [21],0.125 µg/mL
same,MIC,Streptococcus pneumoniae [22],0.5 µg/mL
same,MIC,Streptococcus pneumoniae [23],0.125 µg/mL
same,MIC,Streptococcus pneumoniae [24],0.03 µg/mL
same,MIC,Streptococcus pneumoniae [25],0.25 µg/mL
same,MIC,Streptococcus pneumoniae [26],0.125 µg/mL
same,MIC50,Streptococcus pneumoniae [27],0.03 µg/mL
same,MIC90,Streptococcus pneumoniae [27],0.125 µg/mL
same,MIC,Streptococcus pneumoniae [28],0.25 µg/mL
same,MIC,Streptococcus pneumoniae [29],0.125 µg/mL
same,MIC,Streptococcus pneumoniae [30],0.06 µg/mL
same,MIC,Streptococcus pneumoniae [31],0.25 µg/mL
same,MIC,Streptococcus pneumoniae [32],0.06 µg/mL
same,MIC,Streptococcus pneumoniae [33],0.03 µg/mL
same,MIC,Streptococcus pneumoniae [34],0.125 µg/mL
same,MIC,Streptococcus pneumoniae [35],0.004 µg/mL
same,MIC50,Streptococcus pneumoniae [36],0.5 µg/mL
same,MIC90,Streptococcus pneumoniae [36],0.5 µg/mL
same,MIC,Streptococcus pneumoniae [37],0.125 µg/mL
same,MIC,Streptococcus pneumoniae [38],0.125 µg/mL
same,MIC,Streptococcus pneumoniae [39],0.25 µg/mL
same,MIC,Streptococcus pneumoniae [40],0.03 µg/mL
same,MIC,Streptococcus pneumoniae [41],0.25 µg/mL
same,MIC,Streptococcus pneumoniae [42],0.25 µg/mL
same,MIC,Streptococcus pneumoniae [43],0.25 µg/mL
same,MIC,Streptococcus pneumoniae [44],0.125 µg/mL
same,MIC,Streptococcus pneumoniae [45],0.004 µg/mL
same,MIC,Streptococcus pneumoniae [46],0.125 µg/mL
same,MIC,Streptococcus pneumoniae [47],0.25 µg/mL
C[C@@H](O)[C@H]1C(=O)N2C(C(=O)O)=C(S[C@H]3CC[S@@+]([O-])C3)S[C@H]12 [SULOPENEM],MIC,Streptococcus pneumoniae [1],0.5 µg/mL
same,MIC50,Streptococcus pneumoniae [2],0.008 µg/mL
same,MIC90,Streptococcus pneumoniae [2],0.016 µg/mL
same,MIC,Streptococcus pneumoniae [3],0.25 µg/mL
same,MIC,Streptococcus pneumoniae [4],1 µg/mL
same,MIC,Streptococcus pneumoniae [5],1 µg/mL
same,MIC,Streptococcus pneumoniae [6],1 µg/mL
same,MIC,Streptococcus pneumoniae [7],0.25 µg/mL
same,MIC,Streptococcus pneumoniae [8],1 µg/mL
same,MIC,Streptococcus pneumoniae [9],0.25 µg/mL
same,MIC,Streptococcus pneumoniae [10],1 µg/mL
same,MIC,Streptococcus pneumoniae [11],1 µg/mL
same,MIC,Streptococcus pneumoniae [12],1 µg/mL
same,MIC50,Streptococcus pneumoniae [13],0.25 µg/mL
same,MIC90,Streptococcus pneumoniae [13],0.5 µg/mL
same,MIC,Streptococcus pneumoniae [14],1 µg/mL
same,MIC,Streptococcus pneumoniae [15],1 µg/mL
same,MIC,Streptococcus pneumoniae [16],1 µg/mL
same,MIC,Streptococcus pneumoniae [17],0.5 µg/mL
same,MIC,Streptococcus pneumoniae [18],0.12 µg/mL
same,MIC,Streptococcus pneumoniae [19],1 µg/mL
same,MIC,Streptococcus pneumoniae [20],0.5 µg/mL
same,MIC,Streptococcus pneumoniae [21],0.125 µg/mL
same,MIC,Streptococcus pneumoniae [22],1 µg/mL
same,MIC,Streptococcus pneumoniae [23],0.25 µg/mL
same,MIC,Streptococcus pneumoniae [24],0.06 µg/mL
same,MIC,Streptococcus pneumoniae [25],0.5 µg/mL
same,MIC,Streptococcus pneumoniae [26],0.5 µg/mL
same,MIC50,Streptococcus pneumoniae [27],0.06 µg/mL
same,MIC90,Streptococcus pneumoniae [27],0.25 µg/mL
same,MIC,Streptococcus pneumoniae [28],0.5 µg/mL
same,MIC,Streptococcus pneumoniae [29],0.5 µg/mL
same,MIC,Streptococcus pneumoniae [30],0.25 µg/mL
same,MIC,Streptococcus pneumoniae [31],1 µg/mL
same,MIC,Streptococcus pneumoniae [32],0.12 µg/mL
same,MIC,Streptococcus pneumoniae [33],0.12 µg/mL
same,MIC,Streptococcus pneumoniae [34],0.25 µg/mL
same,MIC,Streptococcus pneumoniae [35],0.008 µg/mL
same,MIC50,Streptococcus pneumoniae [36],1 µg/mL
same,MIC90,Streptococcus pneumoniae [36],2 µg/mL
same,MIC,Streptococcus pneumoniae [37],0.25 µg/mL
same,MIC,Streptococcus pneumoniae [38],0.25 µg/mL
same,MIC,Streptococcus pneumoniae [39],0.5 µg/mL
same,MIC,Streptococcus pneumoniae [40],0.125 µg/mL
same,MIC,Streptococcus pneumoniae [41],0.5 µg/mL
same,MIC,Streptococcus pneumoniae [42],0.5 µg/mL
same,MIC,Streptococcus pneumoniae [43],0.25 µg/mL
same,MIC,Streptococcus pneumoniae [44],0.5 µg/mL
same,MIC,Streptococcus pneumoniae [45],0.008 µg/mL
same,MIC,Streptococcus pneumoniae [46],0.25 µg/mL
same,MIC,Streptococcus pneumoniae [47],0.5 µg/mL
